Data set [1] in a line: Metal chelating activity assessed as compound-Cu2+ complex formation by measuring change in wavelength at 50 uM measured after 40 mins in presence of H2O2 by UV spectrophotometric method. A digest of the protocol:
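Compound at 50 µM final in PBS (10 mM, pH 7.4) with 50 µM CuCl₂ and H₂O₂ (500 µM, 10 eq.). UV spectrum tracked over 40 min at room temperature, following peaks at 240, 382 and 210 nm.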

Data set [2] can be described thus: Cytotoxicity against human RWPE2 cells assessed as reduction in cell viability measured after 48 hrs by MTT assay. Format: cell-based. Particulars: RWPE2, 48 h. A digest of the protocol:
(§1)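 Cells seeded 6 × 10⁴ per well, cultured 24 h at 37 °C under 5% CO₂, then exposed to compound for 48 h, with or without 50 µM CuCl₂ or FeCl₃ co-incubation. MTT added for 4 h at 37 °C, formazan dissolved in DMSO, A490 read. IC50 reported as mean (SD), n = 3.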
A general note: Tetrazolium assays rely on reduction of a dye to a coloured formazan, in cell work by metabolically active cells.

In data set [3] the test system is SW1990. Description: Induction of mitochondrial membrane potential loss in human SW1990 cells at 8 to 12 uM measured after 24 hrs by JC1 staining based flow cytometry. It is filed as functional, cell-based. Particulars: dose 8-12 µM. The essentials: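 SW1990 cells seeded at 5 × 10⁵ per well, grown 24 h, then exposed to compound for 24 h. Stained with JC-1 per kit instructions. Flow cytometry gave the percentage of cells with healthy or collapsed mitochondrial membrane potential. Mean ± SD, n = 3.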

A short description of data set [4]: Drug metabolism in human SW1990 cells assessed as nitric oxide release at 8 to 12 uM measured after 24 hrs by DAF-FM DA probe based flow cytometry. As to conditions: sw1990, 24 h, dose 8-12 µM. It is filed as ADME, cell-based. A digest of the protocol: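 SW1990 cells at 80% confluence loaded with 5 µM DAF-FM DA for 20 min at 37 °C, rinsed, then incubated with compound. Optional 1 h pretreatment with 50 µM carboxyl-PTIO before 12 µM treatment. Fluorescence read by flow cytometry (ex 495 / em 515 nm). Mean ± SD, n = 3.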
Background: A flow cytometer gives signals particle by particle.

A short description of data set [5]: Stability of compound in presence of GSH at 100 uM measured after 1 hr by RP-HPLC analysis. Format: physicochemical. A digest of the protocol:
(§2)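 Compound (100 µM) incubated at 37 °C for 1 h with one of: ROS species (1 mM), NO solution (1 mM), GSH (200 µM), CuCl₂ (10 µM) or FeCl₃ (10 µM). Percent decomposed was determined by RP-HPLC (ODS column, 0.1% TFA water/methanol gradient, 1 mL/min, 256 nm).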

Data set [6] relates to SW1990. Description: Induction of apoptosis in human SW1990 cells at 8 to 12 uM measured after 24 hrs by Annexin V-FITC/propidium iodide staining based flow cytometry. It is filed as functional, cell-based. Particulars: dose 8-12 µM. The essentials: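 SW1990 cells seeded 5 × 10⁵ per well and grown 24 h, then treated 24 h at 8 or 12 µM. Optional 1 h pretreatment with 20 mM NAC or 50 µM carboxyl-PTIO before 12 µM treatment. Cells stained with annexin V-FITC 15 min and PI 5 min at room temperature in the dark, then analysed by flow cytometry. Mean ± SD, n = 3.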

The test system of data set [7] is PANC-1. The data set is described as follows: Cytotoxicity against human PANC-1 cells assessed as reduction in cell viability measured after 48 hrs by MTT assay. Format: functional, cell-based. Particulars: PANC-1, 48 h. The essentials: as §1
The nature of data set [8]: Metal chelating activity assessed as compound-Cu2+ complex formation by measuring intracellular HO level in human SW1990 cells at 10 uM measured after 1 hr in presence of CuCl2 and HO radical scavenger tempol by HO probe based confocal laser scanning microscopic analysis. Format: cell-based. The essentials:
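SW1990 cells at 80% confluence were loaded with 20 µM HO· probe at 37 °C for 30 min and rinsed. They then received 50 µM CuCl₂, followed by 10 µM compound for 1 h. For the scavenger arm, 1 mM tempol was given for 30 min before CuCl₂. CLSM imaging at λex 570 / λem 650 nm gave mean intensity; n = 3.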

A short description of data set [9]: Prodrug activation in peroxynitrite ONOO- assessed as drug decomposition at 100 uM measured after 1 hr by RP-HPLC analysis. A digest of the protocol: as §2
The nature of data set [10]: Prodrug activation in ClO- at 100 uM measured after 1 hr by RP-HPLC analysis. A digest of the protocol: as §2
Data set [11] has as its system SW1990. Description: Induction of apoptosis in human SW1990 cells assessed as increase in cleaved caspase-9 expression at 8 to 12 uM measured after 24 hrs by Western blot analysis. It is filed as functional, cell-based. Particulars: dose 8-12 µM. The essentials: (§3)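 SW1990 cells seeded 5 × 10⁵ per well and grown 24 h at 37 °C, then treated 24 h. Lysates quantified by BCA, resolved by SDS-PAGE and transferred to nitrocellulose. Blocked in 5% milk, probed overnight at 4 °C for cleaved caspase-3, cleaved caspase-9, Bax and Bcl-2, then HRP secondary 2 h. ECL detection.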

Data set [12] relates to SW1990. Description: Cytotoxicity against human SW1990 cells assessed as reduction in cell viability measured after 48 hrs in presence of 10 to 50 uM Cu2+ by MTT assay. As to conditions: dose 10-50 µM. It is filed as functional, cell-based.
Data set [13] in a line: Stability of compound in DMEM with 10% fetal bovine serum assessed as parent compound remaining measured after 24 hrs by RP-HPLC analysis. Format: cell-free. The essentials: (§4)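 Compound (1 µM) stirred at 37 °C either in PBS (pH 5.0, 7.4 or 10.0) containing 5% DMSO or in DMEM with 10% FBS. Aliquots were analysed by RP-HPLC (0.1% TFA water/methanol gradient, 256 nm) for remaining intact compound, up to 24 h.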

Data set [14] concerns SW1990. Description: Cytotoxicity against human SW1990 cells assessed as reduction in cell viability at 10 to 20 uM measured after 48 hrs in presence of ROS quencher NAC by MTT assay. It is filed as functional, cell-based. As to conditions: dose 10-20 µM. The essentials:
(§5)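 SW1990 cells pretreated 1 h at 37 °C with 20 mM NAC or 50 µM carboxy-PTIO, then treated 48 h with compound at 10 or 20 µM. Percent cell death by MTT (A490). Mean ± SD, n = 3.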

Data set [15] can be described thus: Stability of compound in pH 7.4 PBS buffer assessed as parent compound remaining measured after 24 hrs by RP-HPLC analysis. It is filed as physicochemical. Particulars: read-out: Stabilty. The essentials: as §4
The subject of data set [16] is SW1990. The data set is described as follows: Cytotoxicity against human SW1990 cells assessed as reduction in cell viability at 10 to 20 uM measured after 48 hrs in presence of NO scavenger Carboxyl-PTIO by MTT assay. As to conditions: dose 10-20 µM. Format: functional, cell-based. A digest of the protocol:
as §5

The nature of data set [17]: Stability of compound in presence of Fe3+ at 100 uM measured after 1 hr by RP-HPLC analysis. Format: physicochemical. A digest of the protocol:
as §2

The test system of data set [18] is SW1990. The data set is described as follows: Cytotoxicity against human SW1990 cells assessed as reduction in cell viability measured after 48 hrs in presence of CuCl2 by MTT assay. Particulars: SW1990, 48 h. Format: functional, cell-based. The essentials:
as §1

The test system of data set [19] is SW1990. The data set is described as follows: Induction of apoptosis in human SW1990 cells assessed as increase in Bax-2 expression at 8 to 12 uM measured after 24 hrs by Western blot analysis. It is filed as functional, cell-based. Particulars: dose 8-12 µM. The essentials:
as §3

The test system of data set [20] is SW1990. Description: Cytotoxicity against human SW1990 cells assessed as reduction in cell viability measured after 48 hrs in presence of FeCl3 by MTT assay. Format: functional, cell-based. As to conditions: SW1990, 48 h. A digest of the protocol: as §1
A short description of data set [21]: Stability of compound in pH 10 PBS buffer assessed as parent compound remaining measured after 24 hrs by RP-HPLC analysis. Particulars: read-out: Stabilty. Format: physicochemical. The essentials:
as §4

SMILES strings stand for the structures. The source made the active and inactive calls. The rule behind the calls is not given here.

A word on the IC50: it is the concentration needed to halve the response being measured. As to `O=C(NCCCOc1no[n+]([O-])c1S(=O)(=O)c1ccccc1)c1ccc2cccc(OCc3ccc(B(O)O)cc3)c2n1`, the Activity is 210 nm in [1] and “Dose-dependent effect” in [12]. For the same compound, the IC50 in data set [2] was 35.6 µM; in data set [7], 10.5 µM; in data set [18], 1200 nM; in [20], 15.4 µM. For the same compound, the outcome in data set [3], in [6], in [11] and in [19] was Active. Also, the Drug metabolism result is “Metabolite_Detected” in data set [4] and “Metabolite_Notdetected” in data set [10]. The Stabilty entry in [5] and in data set [17] was “Stable” in each case. Also, the result in data set [8], in [14] and in data set [16] was inactive. Besides, in data set [9], the Drug degradation came to 20.8%. For the same compound, the Stability in data set [13] is above 80%. Further, the remaining at 24 h in data set [15] and in data set [21] was above 80% each time.

(Values after ChEMBL document CHEMBL4732146, “Nitric oxide-donating and reactive oxygen species-responsive prochelators based on 8-hydroxyquinoline as anticancer agents” (Eur J Med Chem, 2021).)
